From ChEMBL document CHEMBL4422614 (Eur J Med Chem, 2019) come the findings set out here.

For series [1], the system named is Mus musculus. The experiment in a line: Cognition enhancement activity in amyloid beta (25 to 35 residues) induced C57BL/6J mouse model of Alzheimer's disease assessed as swimming path length in virtual platform at 4 mg/kg/day, ig administered for 26 consecutive days by Morris water maze test (10.2 +/- 3.2 cm). The class given is functional. A digest of the protocol:
(§1)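 Mice were randomized into 7 groups. All except sham got an ICV injection of Aβ25-35 (3 nmol); sham got the same volume of saline ICV. Dosing was intragastric daily for 26 days, with 0.5% CMC-Na as vehicle for sham and model. Body weight, diarrhea and emesis-like behavior were monitored.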

The nature of series [2]: Antioxidant activity assessed as trolox equivalent of AAPH-induced radical scavenging activity at 10 to 20 uM preincubated for 10 mins followed by AAPH addition measured every minute for 120 mins by ORAC fluorescein assay. The class given is functional. A digest of the protocol:
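ORAC values are expressed as trolox equivalents, mean ± SD of three independent experiments.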

In series [3] the test system is Mus musculus. The experiment in a line: Cognition enhancement activity in amyloid beta (25 to 35 residues) induced C57BL/6J mouse model of Alzheimer's disease assessed as increase in number of virtual platform crossing at 4 mg/kg/day, ig administered for 26 consecutive days by Morris water maze test. The series is classed as functional, organism-based. A digest of the protocol:
as §1

Another series is described as follows: in vitro. The following applies: PAMPA.
Series [4] concerns Mus musculus. The experiment in a line: Neuroprotection in amyloid beta (25 to 35 residues) induced C57BL/6J mouse model of Alzheimer's disease assessed as reduction in ratio of apoptotic neuron in CA1 hippocampus region at 4 mg/kg/day, ig administered for 26 consecutive days by hematoxylin and eosin staining-based light microscopic analysis (reference value: 40.6 +/- 12.5%). The class given is ADME, organism-based. The following applies: in vivo, po. Details: scale not given: the % may be the effect or the level left. The method in brief:
(§2)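 Hippocampal CA1, CA3 and DG neurons were stained with H&E after the Aβ25-35 ICV model and 26-day intragastric dosing. Denatured cell index = denatured cells/total cells, n = 5. Values are mean ± SD, two-way ANOVA versus model.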

Series [5] concerns Mus musculus. The experiment in a line: Neuroprotection in amyloid beta (25 to 35 residues) induced C57BL/6J mouse model of Alzheimer's disease assessed as reduction in ratio of apoptotic neuron in DG hippocampus region at 4 mg/kg/day, ig administered for 26 consecutive days by hematoxylin and eosin staining-based light microscopic analysis (reference value: 55.8 +/- 7.2%). The class given is ADME, organism-based. Details: scale not given: the % may be the effect or the level left. The following applies: in vivo, po. The method in brief:
as §2

Series [6] relates to Mus musculus. The experiment in a line: Cognition enhancement activity in amyloid beta (25 to 35 residues) induced C57BL/6J mouse model of Alzheimer's disease assessed as swimming speed at 4 mg/kg/day, ig administered for 26 consecutive days by Morris water maze test (reference value: 15.6 +/- 2.4 cm/sec). The series is classed as functional. The method in brief: as §1
Series [7] has as its system Mus musculus. Nature of the series: Cognition enhancement activity in amyloid beta (25 to 35 residues) induced C57BL/6J mouse model of Alzheimer's disease assessed as swimming time in effective region at 4 mg/kg/day, ig administered for 26 consecutive days by Morris water maze test (4.3 +/- 1.3 sec). The series is classed as functional. The method in brief:
as §1

Series [8] relates to Mus musculus. Nature of the series: Neuroprotection in amyloid beta (25 to 35 residues) induced C57BL/6J mouse model of Alzheimer's disease assessed as reduction in ratio of apoptotic neuron in CA3 hippocampus region at 4 mg/kg/day, ig administered for 26 consecutive days by hematoxylin and eosin staining-based light microscopic analysis (reference value: 80.2 +/- 8.6%). The class given is ADME, organism-based. Details: scale not given: the % may be the effect or the level left. The following applies: in vivo, po. The method in brief:
as §2

The subject of series [9] is Mus musculus. Nature of the series: Cognition enhancement activity in amyloid beta (25 to 35 residues) induced C57BL/6J mouse model of Alzheimer's disease assessed as decrease in escape latancy at 4 mg/kg/day, ig administered for 26 consecutive days by Morris water maze test. The class given is functional, organism-based. A digest of the protocol:
as §1

Molecules are shown by their SMILES. Calls of active or inactive are those of the source. No cut-off for these calls is given here.

What is called Papp is the rate of passage across a membrane or cell layer, normalised by area and donor concentration. With `O=C(Nc1c(Cl)cncc1Cl)c1ccc(OC(F)F)c(OCC2CC2)c1` [ROFLUMILAST], the Activity in the series on Mus musculus [1] stood at 16 cm; in series [2], 0.067 equiv; in the series with Mus musculus [4], 16.5%; in the series on Mus musculus [5], 25.1%; in the series on Mus musculus [6], 14.5 cm/s; in the series on Mus musculus [8], 38.7%. Further, the result with Mus musculus [3] and with Mus musculus [9] was Active. In addition, the apparent permeability coefficient (Papp) at 10 h, 100 ug/ml in “in vitro” turned out to be 9.22 ×10⁻⁶ cm/s. Further, the Time with Mus musculus [7] is reported as 5.4 s.
